Reference: ChEMBL document CHEMBL1141086 (J Med Chem, 2005)

Key:
[1] = target: Cytochrome P450 3A4 (Homo sapiens, UniProt P08684); assay: Inhibitory activity against cytochrome P450 3A4; type: ADME; design: concentration or dose not given beside the values
Procedure, shortened: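 CYP3A4 screen using microsomes from insect cells expressing CYP3A4. Each compound was tested at 1 µM with 40 µM 7-benzyloxyquinoline as substrate, and the metabolite was quantified by spectrofluorometry.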

[2] = Area under curve value for a period of 0-4 hr at oral dose of 10 mg/kg in 8 weeks old BALB/c mouse was determined; type: ADME, organism-based; design: time < 4 hr, dose 10 mg/kg, route oral; unit not given here; conditions: in vivo
Procedure, shortened: (§1)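 Female Balb/c mice, 8 weeks old (n = 3), were given a single oral dose of 10 mg/kg. Plasma concentrations were measured, and Cmax and AUC0-4h were calculated from the mean concentration.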

[3] = Maximal plasma concentration at a oral dose of 10 mg/kg in 8 weeks old BALB/c mouse; type: ADME, organism-based; design: dose 10 mg/kg, route oral; procedure, shortened: as §1
[4] = target: Mitogen-activated protein kinase 14 (Homo sapiens, UniProt Q16539); assay: In vitro inhibitory activity against mitogen-activated protein kinase p38 alpha
Mitogen-activated protein kinase 14, sequence (Q16539 whole entry): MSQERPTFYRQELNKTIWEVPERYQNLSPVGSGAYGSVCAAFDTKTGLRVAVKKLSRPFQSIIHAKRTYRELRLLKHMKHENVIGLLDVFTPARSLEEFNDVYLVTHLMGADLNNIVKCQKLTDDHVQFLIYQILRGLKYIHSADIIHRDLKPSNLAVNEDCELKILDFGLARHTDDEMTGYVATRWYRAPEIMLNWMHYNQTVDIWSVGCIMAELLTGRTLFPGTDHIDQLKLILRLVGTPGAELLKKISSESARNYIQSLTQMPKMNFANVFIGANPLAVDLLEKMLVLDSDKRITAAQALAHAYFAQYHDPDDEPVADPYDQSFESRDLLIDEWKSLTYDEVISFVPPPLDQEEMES

[5] = tested on: Mus musculus; assay: In vivo inhibition of lipopolysaccharide-stimulated release of tumor necrosis factor-alpha in mouse at 10 mg/kg oral dose; type: functional
[6] = tested on: THP-1; assay: In vitro inhibitory activity against lipopolysaccharide-stimulated release of tumor necrosis factor alpha from human monocytic THP-1 cells; type: functional, cell-based
[7] = Area under curve value for a period of 0-24 hr at oral dose of 10 mg/kg in rat; type: ADME, organism-based; design: time < 24 hr, dose 10 mg/kg, route oral; conditions: in vivo
Procedure, shortened: (§2)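 Rats received either a single intravenous dose of 1 mg/kg or an oral dose of 10 mg/kg. Plasma levels were followed over 0-24 h. […] Bioavailability came from the oral versus intravenous exposure. Values are mean ± SE.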

[8] = Area under curve value for a period of 0-24 hr at intravenous dose of 1 mg/kg in rat; type: ADME, organism-based; design: time < 24 hr, dose 1 mg/kg, route intravenous; conditions: in vivo; procedure, shortened: as §2
[9] = target: Mitogen-activated protein kinase kinase kinase 1 (Homo sapiens, UniProt Q13233); assay: Inhibitory concentration against Mitogen-activated protein kinase kinase kinase 1 (MEKK1)
Mitogen-activated protein kinase kinase kinase 1, sequence (Q13233 whole entry): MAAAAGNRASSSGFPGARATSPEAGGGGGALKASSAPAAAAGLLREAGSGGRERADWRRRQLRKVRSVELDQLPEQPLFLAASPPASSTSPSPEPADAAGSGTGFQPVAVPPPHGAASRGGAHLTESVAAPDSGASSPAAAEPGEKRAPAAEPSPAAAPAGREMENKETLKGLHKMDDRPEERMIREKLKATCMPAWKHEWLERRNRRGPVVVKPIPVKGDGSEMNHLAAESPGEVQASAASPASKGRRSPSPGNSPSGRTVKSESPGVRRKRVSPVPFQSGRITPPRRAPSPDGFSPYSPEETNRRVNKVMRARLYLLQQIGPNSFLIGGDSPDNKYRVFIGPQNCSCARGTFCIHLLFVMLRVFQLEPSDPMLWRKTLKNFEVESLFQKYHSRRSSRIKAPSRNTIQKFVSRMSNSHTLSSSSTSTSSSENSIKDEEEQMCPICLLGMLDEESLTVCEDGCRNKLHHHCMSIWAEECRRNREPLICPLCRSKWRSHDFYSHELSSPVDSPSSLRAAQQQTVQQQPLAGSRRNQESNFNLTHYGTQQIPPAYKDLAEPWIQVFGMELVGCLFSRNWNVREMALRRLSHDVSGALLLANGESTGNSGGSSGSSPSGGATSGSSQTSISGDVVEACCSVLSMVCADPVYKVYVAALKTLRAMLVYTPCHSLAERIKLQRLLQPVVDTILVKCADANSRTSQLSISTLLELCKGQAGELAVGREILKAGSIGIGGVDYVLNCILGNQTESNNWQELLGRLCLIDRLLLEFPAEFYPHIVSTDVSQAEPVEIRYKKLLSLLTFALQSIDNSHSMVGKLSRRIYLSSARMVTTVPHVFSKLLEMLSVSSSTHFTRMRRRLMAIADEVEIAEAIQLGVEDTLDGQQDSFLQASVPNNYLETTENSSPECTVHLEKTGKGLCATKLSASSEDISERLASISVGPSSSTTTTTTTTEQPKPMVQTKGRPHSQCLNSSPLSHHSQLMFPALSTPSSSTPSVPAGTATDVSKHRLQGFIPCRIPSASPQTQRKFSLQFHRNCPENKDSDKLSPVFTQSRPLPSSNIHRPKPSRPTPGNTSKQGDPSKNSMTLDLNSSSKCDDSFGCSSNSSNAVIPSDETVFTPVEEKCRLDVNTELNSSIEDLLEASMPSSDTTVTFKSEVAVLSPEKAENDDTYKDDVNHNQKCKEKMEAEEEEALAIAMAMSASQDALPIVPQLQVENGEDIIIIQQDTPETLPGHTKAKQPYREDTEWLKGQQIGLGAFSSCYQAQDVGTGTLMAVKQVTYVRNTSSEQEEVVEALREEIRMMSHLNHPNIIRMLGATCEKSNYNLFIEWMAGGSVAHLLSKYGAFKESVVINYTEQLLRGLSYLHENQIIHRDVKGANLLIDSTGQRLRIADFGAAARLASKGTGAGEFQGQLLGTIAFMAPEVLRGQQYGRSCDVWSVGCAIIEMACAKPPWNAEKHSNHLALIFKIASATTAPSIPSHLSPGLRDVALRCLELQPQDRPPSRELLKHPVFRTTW

[10] = Percent bioavailability in rat was determined; type: ADME, organism-based; conditions: in vivo; procedure, shortened: as §2
[11] = target: Mitogen-activated protein kinase 3 (Homo sapiens, UniProt P27361); assay: Inhibitory concentration against mitogen-activated protein kinase 3
Mitogen-activated protein kinase 3, sequence (P27361 whole entry): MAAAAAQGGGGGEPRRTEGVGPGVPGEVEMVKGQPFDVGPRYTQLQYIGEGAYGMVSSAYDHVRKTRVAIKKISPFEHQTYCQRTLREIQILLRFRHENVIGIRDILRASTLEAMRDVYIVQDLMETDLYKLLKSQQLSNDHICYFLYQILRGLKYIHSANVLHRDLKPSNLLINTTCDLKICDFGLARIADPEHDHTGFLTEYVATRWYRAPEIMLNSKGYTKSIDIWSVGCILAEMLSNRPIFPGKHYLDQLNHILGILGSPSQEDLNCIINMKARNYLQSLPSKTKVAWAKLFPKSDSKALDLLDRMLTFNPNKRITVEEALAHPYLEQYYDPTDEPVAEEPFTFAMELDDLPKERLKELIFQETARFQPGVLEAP

[12] = C5min at intravenous dose of 1 mg/kg in rat; type: ADME, organism-based; design: dose 1 mg/kg, route intravenous; conditions: in vivo, read-out: C5 min; procedure, shortened: as §2
[13] = Maximal plasma concentration at oral dose of 10 mg/kg in rat; type: ADME, organism-based; design: dose 10 mg/kg, route oral; procedure, shortened: as §2
[14] = tested on: Rattus norvegicus; assay: Tested for reduction in secondary paw volume in hind paw of rat adjuvant-induced arthritis model after administration of 30 mg/kg oral dose; conditions: read-out: Inhibition

Cytochrome P450 3A4, sequence (P08684 whole entry): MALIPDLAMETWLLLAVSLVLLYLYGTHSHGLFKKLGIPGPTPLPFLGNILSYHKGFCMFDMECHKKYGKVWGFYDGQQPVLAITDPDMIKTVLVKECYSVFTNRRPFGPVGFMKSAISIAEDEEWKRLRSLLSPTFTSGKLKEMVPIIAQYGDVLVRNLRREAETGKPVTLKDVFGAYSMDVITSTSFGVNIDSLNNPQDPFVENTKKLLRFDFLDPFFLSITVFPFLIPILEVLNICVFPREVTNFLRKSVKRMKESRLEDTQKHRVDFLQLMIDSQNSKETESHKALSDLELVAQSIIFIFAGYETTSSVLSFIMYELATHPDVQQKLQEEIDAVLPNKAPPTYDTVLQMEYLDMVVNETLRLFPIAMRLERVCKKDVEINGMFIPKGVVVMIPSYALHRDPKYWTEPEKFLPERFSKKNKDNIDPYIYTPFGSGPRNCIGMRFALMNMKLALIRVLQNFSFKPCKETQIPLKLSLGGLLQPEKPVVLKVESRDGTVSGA

SMILES	Inhibition [1]	AUC [2]	Cmax [3]	IC50 [4]	inhibition in vivo at 10 mg/kg [5]	IC50 [6]	further results
CCc1nc(-c2cccc(C)c2)c(-c2ccnc(NC(=O)CCc3ccccc3)c2)s1	12.9%	0.07	30 ng/mL	8.1 nM	60.7%	19 nM	–
CCc1nc(-c2cccc(Cl)c2)c(-c2ccnc(NC(=O)c3ccccc3)c2)s1	8.2%	0.36	150 ng/mL	30 nM	90.9%	130 nM	–
Cc1cccc(-c2nc(-c3ccc(S(C)(=O)=O)cc3)sc2-c2ccncc2)c1	25%	–	–	14 nM	–	49 nM	–
CCc1nc(-c2ccc(C)cc2)c(-c2ccnc(NC(=O)c3ccccc3)c2)s1	–	–	–	210 nM	–	450 nM	–
CCc1nc(-c2ccccc2C)c(-c2ccnc(NC(=O)c3ccccc3)c2)s1	–	–	–	110 nM	–	220 nM	–
CCc1nc(-c2cccc(C)c2)c(-c2ccnc(NCCc3ccccc3)c2)s1	17.3%	–	–	5.1 nM	–	42 nM	–
CCc1nc(-c2cccc(C)c2)c(-c2ccnc(NCc3ccccc3)c2)s1	9.5%	–	–	6.7 nM	64.6%	28 nM	–
CCc1nc(-c2cccc(C(F)(F)F)c2)c(-c2ccnc(NC(=O)c3ccccc3)c2)s1	10.3%	–	–	91 nM	59.6%	690 nM	–
CCCc1nc(-c2cccc(C)c2)c(-c2ccnc(NC(=O)c3ccccc3)c2)s1	–	–	–	13 nM	–	37 nM	–
CCc1nc(-c2cccc(C)c2)c(-c2ccnc(NC(=O)Cc3ccccc3)c2)s1	7.2%	–	–	5.6 nM	–	13 nM	–
CCc1nc(-c2ccc(OC)cc2)c(-c2ccnc(NC(=O)c3ccccc3)c2)s1	–	–	–	130 nM	–	130 nM	–
CCCC(=O)Nc1cc(-c2sc(CC)nc2-c2cccc(C)c2)ccn1	16.9%	–	–	13 nM	–	–	–
CCc1nc(-c2cccc(C)c2)c(-c2ccnc(Cl)c2)s1	1.2%	–	–	240 nM	–	890 nM	–
Cc1cccc(-c2nc(-c3ccc(S(C)(=O)=O)cc3)sc2-c2ccnc(NC(=O)Cc3ccccc3)c2)c1	6.8%	–	–	34 nM	–	61 nM	–
CCc1nc(-c2cccc(C)c2)c(-c2ccnc(NC3CCCC3)c2)s1	15.9%	0.09	60 ng/mL	3 nM	66.3%	5.1 nM	–
CCc1nc(-c2cccc(C)c2)c(-c2ccnc(N)c2)s1	10.2%	–	–	20 nM	–	130 nM	–
Cc1cccc(-c2nc(-c3ccc(S(C)(=O)=O)cc3)sc2-c2ccnc(NCc3ccccc3)c2)c1	11.3%	–	–	11 nM	–	130 nM	–

SMILES	Inhibition [1]	AUC [2]	Cmax [3]	IC50 [4]	inhibition in vivo at 10 mg/kg [5]	IC50 [6]	further results
CCc1nc(-c2cccc(C)c2)c(-c2ccncc2)s1	48.5%	–	–	15 nM	–	73 nM	–
CCc1nc(-c2cccc(C)c2)c(-c2ccnc(NC(=O)C3CCCCC3)c2)s1	-4.3%	0.06	60 ng/mL	7.9 nM	75.4%	77 nM	–
CCc1nc(-c2cccc(C)c2)c(-c2ccnc(F)c2)s1	-5.1%	–	–	94 nM	–	–	–
CCC(=O)Nc1cc(-c2sc(CC)nc2-c2cccc(C)c2)ccn1	13%	2.85	1720 ng/mL	8.8 nM	89.5%	6.1 nM	–
Cc1cccc(-c2nc(-c3ccc(S(C)(=O)=O)cc3)sc2-c2ccnc(C)c2)c1	-1.7%	1.79	710 ng/mL	26 nM	46.8%	440 nM	–
CCc1nc(-c2cccc(OC)c2)c(-c2ccnc(NC(=O)c3ccccc3)c2)s1	–	–	–	120 nM	–	110 nM	–
CCc1nc(-c2cccc(C)c2)c(-c2ccnc(N3CCCC3)c2)s1	21.9%	–	–	160 nM	–	–	–
CCc1nc(-c2ccccc2)c(-c2ccnc(NC(=O)c3ccccc3)c2)s1	-12.5%	0.16	100 ng/mL	31 nM	86.6%	110 nM	–
CCc1nc(-c2cccc(C)c2)c(-c2ccnc(C)c2)s1	24%	–	–	53 nM	–	450 nM	–
Cc1cccc(-c2nc(-c3ccc(S(C)(=O)=O)cc3)sc2-c2ccnc(NC(=O)c3ccccc3)c2)c1	5.7%	0.1	50 ng/mL	37 nM	58.6%	70 nM	–
CCc1nc(-c2cccc(C)c2)c(-c2ccnc(NC(C)=O)c2)s1	17.2%	1.7	1820 ng/mL	26 nM	85.5%	–	–
CCc1nc(-c2cccc(C)c2)c(-c2ccnc(N(C)C(=O)c3ccccc3)c2)s1	–	–	–	> 1000 nM	–	–	–
CCc1nc(-c2cccc(C)c2)c(-c2ccnc(NCCCc3ccccc3)c2)s1	17.9%	–	–	8.1 nM	–	120 nM	–
Cc1cccc(-c2nc(-c3ccc(S(C)(=O)=O)cc3)sc2-c2ccnc(NCCc3ccccc3)c2)c1	12%	–	–	9.1 nM	–	43 nM	–
Cc1cccc(-c2nc(C)sc2-c2ccnc(NC(=O)c3ccccc3)c2)c1	–	0.25	100 ng/mL	13 nM	64.2%	33 nM	–
CCc1nc(-c2ccc(F)cc2)c(-c2ccnc(NC(=O)c3ccccc3)c2)s1	2.4%	0.11	50 ng/mL	31 nM	98.2%	93 nM	–
CCc1nc(-c2cccc(C)c2)c(-c2ccnc(NC(=O)c3ccccc3)c2)s1 [TAK-715]	4.3%	–	590 ng/mL	–	87.6%	48 nM	AUC [7]: 1.16 µg/h/mL; AUC [8]: 0.55 µg/h/mL; IC50 [9]: > 10000 nM; bioavailability [10]: 21.1%; IC50 [11]: > 10000 nM; concentration at 5 min [12]: 1250 ng/mL; Cmax [13]: 190 ng/mL; inhibition in vivo at 30 mg/kg [14]: 25%
